Assay results: PubChem BioAssay AID652011 (Sanford-Burnham Center for Chemical Genomics, 2013)
Several values for one entry are separate records, joined by “and”; a condition that tells them apart may be missing. Equal values may be shown once.

Biological target: Endothelial PAS domain-containing protein 1 (Homo sapiens) (UniProt Q99814)
Assay: HIF reporter inhibition across pancreatic and renal lines – cell-based, luminescence, MIAPaCa-2, 786-0, panel, SAR follow-up (AID 652011)
Details: MIAPaCa-2/PANC HIF reporter, luciferase luminescence, desferoxamine, overnight, HIF2a PANC, run 2; at 99 µM (top of the series)
How it was run: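 Detection: luminescence, One-Glo; Reagent: desferoxamine; Incubation: overnight seeding and compound exposure, 37 °C, 5% CO2, 10-min detection.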

Endothelial PAS domain-containing protein 1 (Homo sapiens), sequence (Q99814 whole entry, looked up, the tested form may be a part): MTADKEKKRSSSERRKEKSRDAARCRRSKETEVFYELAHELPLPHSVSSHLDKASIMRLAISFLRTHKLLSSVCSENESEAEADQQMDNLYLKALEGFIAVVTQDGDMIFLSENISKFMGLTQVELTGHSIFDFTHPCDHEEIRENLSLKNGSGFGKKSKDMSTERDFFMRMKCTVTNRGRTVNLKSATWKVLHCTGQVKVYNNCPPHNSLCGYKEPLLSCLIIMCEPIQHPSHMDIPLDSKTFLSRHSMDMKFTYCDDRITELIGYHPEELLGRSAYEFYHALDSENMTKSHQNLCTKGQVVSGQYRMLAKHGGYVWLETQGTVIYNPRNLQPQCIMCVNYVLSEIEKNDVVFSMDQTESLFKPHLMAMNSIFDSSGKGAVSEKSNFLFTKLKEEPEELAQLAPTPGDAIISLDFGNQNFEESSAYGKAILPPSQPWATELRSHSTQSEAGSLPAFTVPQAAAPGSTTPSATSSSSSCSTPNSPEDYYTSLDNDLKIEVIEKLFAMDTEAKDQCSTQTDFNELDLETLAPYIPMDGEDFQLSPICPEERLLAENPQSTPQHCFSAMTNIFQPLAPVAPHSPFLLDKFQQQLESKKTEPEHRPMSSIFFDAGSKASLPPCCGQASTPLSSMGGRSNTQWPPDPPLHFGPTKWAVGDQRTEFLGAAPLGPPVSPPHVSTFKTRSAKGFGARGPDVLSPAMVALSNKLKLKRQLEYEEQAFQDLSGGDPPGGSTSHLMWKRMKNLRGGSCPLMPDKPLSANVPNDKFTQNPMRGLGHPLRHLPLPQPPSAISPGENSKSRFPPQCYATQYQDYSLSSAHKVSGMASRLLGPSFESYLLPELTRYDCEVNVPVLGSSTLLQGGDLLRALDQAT

SMILES | inhibition
CCCCc1ccc(-c2noc(CCC(=O)NC)n2)cc1 | -4.31%
COc1ccccc1NC(=O)CCc1nc(-c2ccc(C(C)(C)C)cc2)no1 | 123%
CNC(=O)CCc1nc(-c2ccc(C)cc2)no1 | 76.6%
CCc1ccc(-c2noc(CCC(=O)NC)n2)cc1 | -49.2%
CCN(CC)C(=O)CCc1nc(-c2ccc(C(C)(C)C)cc2)no1 | 76.8% and 78.5%
CN(C)C(=O)CCc1nc(-c2ccc(C(C)(C)C)cc2)no1 | 42.5% and -5.18%
CNC(=O)CCc1nc(-c2ccccc2)no1 | -73.5% and 30.8%
CC(C)(C)c1ccc(-c2noc(CCC(=O)NCc3ccco3)n2)cc1 | 99.3% and 99%
CCNC(=O)CCc1nc(-c2cccc(OC)c2)no1 | -12.7%
CCOc1ccc(-c2noc(CCC(=O)O)n2)cc1 | 109%
CC(C)NC(=O)CCc1nc(-c2ccc(C(C)(C)C)cc2)no1 | 64.9%
CC(C)(C)c1ccc(-c2noc(CCC(=O)NC3CCCCC3)n2)cc1 | 104%
CCNC(=O)CCc1nc(-c2c(Cl)cccc2Cl)no1 | 31.9%
CNC(=O)CCc1nc(-c2ccc(Cl)cc2)no1 | -17.8%
CC(C)(C)c1ccc(-c2noc(CCC(=O)NCC3CCCO3)n2)cc1 (stereo not given) | 16.7%
CNC(=O)CCc1nc(-c2ccc(C(C)(C)C)cc2)no1 | 47.3%
CC(C)CNC(=O)CCc1nc(-c2ccc(C(C)(C)C)cc2)no1 | 65.5%
CCCCc1ccc(-c2noc(CCC(=O)NC3CC3)n2)cc1 | 16%
CCOc1ccccc1NC(=O)CCc1nc(-c2ccc(C(C)(C)C)cc2)no1 | 112%
O=C(CCc1nc(-c2ccccc2)no1)NC1CC1 | 56.6%
